The test system of data set [1] is Mus musculus. Nature of the data set: In vivo agonist activity at A3AR in C57BL/6J mouse assessed as reduction in core body temperature at 3 mg/kg, ip measured up to 2 hrs by telemetric method. Format: functional, organism-based. The method, boiled down:
(§1)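 Male C57BL/6J wild-type mice, plus A3AR-knockout (ADORA3−/−) mice at 10 mg/kg, given test agent or vehicle i.p. Core body temperature (Tb) was followed over time. N=4 to 12 per group. Groups were compared by two-tailed t-test, paired or unpaired as appropriate.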

The nature of data set [2]: Half life in Wistar rat at 10 mg/kg, po. Format: ADME, organism-based. Particulars: in vivo.
The target of data set [3] is Sigma intracellular receptor 2 (Homo sapiens, UniProt Q5BJF2). Put plainly: Displacement of [3H]-DTG from sigma 2 receptor (unknown origin) measured after 90 mins by microbeta counting analysis. On the technique in general: In a radioligand displacement assay an active substance lowers the binding of a labelled ligand.
Sigma intracellular receptor 2, sequence (Q5BJF2 whole entry): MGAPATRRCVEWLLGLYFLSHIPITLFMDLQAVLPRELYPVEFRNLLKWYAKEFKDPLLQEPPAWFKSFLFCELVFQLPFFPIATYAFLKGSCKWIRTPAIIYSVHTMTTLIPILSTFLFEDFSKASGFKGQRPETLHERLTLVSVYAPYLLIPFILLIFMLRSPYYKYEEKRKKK
For data set [4], the target named is Sigma non-opioid intracellular receptor 1 (Homo sapiens, UniProt Q99720). Put plainly: Displacement of [3H]-Pentazocine from sigma 1 receptor (unknown origin) measured after 90 mins by microbeta counting analysis.
Sigma non-opioid intracellular receptor 1, sequence (Q99720 whole entry): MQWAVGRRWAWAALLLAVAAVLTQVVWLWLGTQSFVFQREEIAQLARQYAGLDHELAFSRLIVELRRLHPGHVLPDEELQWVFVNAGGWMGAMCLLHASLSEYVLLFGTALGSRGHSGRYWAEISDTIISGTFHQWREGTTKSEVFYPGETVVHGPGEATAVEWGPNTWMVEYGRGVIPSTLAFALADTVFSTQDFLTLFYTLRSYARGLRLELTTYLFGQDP
For data set [5], the target named is T1, Adenosine receptor A3 (Homo sapiens) (UniProt P0DMS8).
T1 sequence (whole entry): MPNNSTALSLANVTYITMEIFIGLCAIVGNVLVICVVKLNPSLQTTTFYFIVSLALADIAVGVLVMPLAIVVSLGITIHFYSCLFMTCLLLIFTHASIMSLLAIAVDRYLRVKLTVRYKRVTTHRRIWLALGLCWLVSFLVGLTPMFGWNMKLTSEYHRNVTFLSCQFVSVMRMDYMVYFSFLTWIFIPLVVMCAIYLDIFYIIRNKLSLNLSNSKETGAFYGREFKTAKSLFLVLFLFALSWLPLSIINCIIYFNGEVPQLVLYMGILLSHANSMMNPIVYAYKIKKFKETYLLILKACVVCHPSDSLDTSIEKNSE
Put plainly: Partial agonist activity at recombinant human A3AR expressed in HEK293 cells assessed as inhibition of forskolin-stimulated cAMP accumulation at 10 uM measured after 30 mins in presence of A2BAR blocker PSB-603 by Glo-sensor assay relative to Cl-IB-MECA. The class given is functional, cell-based. On the technique in general: Changes in cAMP serve as a functional read-out for many G protein-coupled receptors.

The test system of data set [6] is Mus musculus. Nature of the data set: In vivo agonist activity at A3AR in C57BL/6J mouse assessed as reduction in core body temperature at 10 mg/kg, ip measured up to 2 hrs by telemetric method. The class given is functional, organism-based. In short, it runs like this: as §1
The next data set concerns the target T2, Cytochrome P450 1A2 (Homo sapiens, UniProt P05177).
T2 sequence (P05177 whole entry): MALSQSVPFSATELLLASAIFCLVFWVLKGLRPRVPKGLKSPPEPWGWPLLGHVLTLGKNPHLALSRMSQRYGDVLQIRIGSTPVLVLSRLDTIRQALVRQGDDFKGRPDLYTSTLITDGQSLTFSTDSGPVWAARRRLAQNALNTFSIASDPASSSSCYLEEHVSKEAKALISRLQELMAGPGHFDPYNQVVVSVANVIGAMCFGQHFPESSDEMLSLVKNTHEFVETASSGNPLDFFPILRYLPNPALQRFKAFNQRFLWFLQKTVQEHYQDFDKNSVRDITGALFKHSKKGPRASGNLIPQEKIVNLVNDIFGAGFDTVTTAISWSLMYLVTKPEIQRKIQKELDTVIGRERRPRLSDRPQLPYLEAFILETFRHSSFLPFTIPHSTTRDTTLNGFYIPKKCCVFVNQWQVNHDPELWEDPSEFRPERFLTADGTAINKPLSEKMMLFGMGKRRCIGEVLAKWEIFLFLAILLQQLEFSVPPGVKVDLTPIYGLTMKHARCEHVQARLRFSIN
Nature of the data set: Inhibition of CYP1A2 (unknown origin).

In data set [7] the target is T3, Adenosine receptor A1 (Mus musculus, UniProt Q60612).
T3 sequence (Q60612 whole entry): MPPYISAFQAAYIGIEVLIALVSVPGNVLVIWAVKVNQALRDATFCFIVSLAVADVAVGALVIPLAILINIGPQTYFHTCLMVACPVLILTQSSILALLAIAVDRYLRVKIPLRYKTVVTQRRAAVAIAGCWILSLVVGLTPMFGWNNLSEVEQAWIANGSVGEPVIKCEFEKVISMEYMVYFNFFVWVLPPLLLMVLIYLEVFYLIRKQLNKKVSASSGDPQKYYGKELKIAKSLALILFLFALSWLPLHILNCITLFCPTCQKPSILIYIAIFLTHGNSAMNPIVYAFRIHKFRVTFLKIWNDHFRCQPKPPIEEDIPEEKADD
Nature of the data set: Displacement of [3H]R-PIA from recombinant mouse A1AR expressed in HEK293 cell membranes measured after 60 mins by liquid scintillation counting method.

Data set [8] relates to Mus musculus. Put plainly: In vivo antagonist activity at A3AR in C57BL/6J mouse assessed as inhibition of MRS5698-induced hypothermia at 3 to 10 mg/kg, ip pretreated for 15 mins followed by MRS5698 addition and measured up to 2 hrs by telemetric method. Format: functional, organism-based.
In the next data set the target is Cytochrome P450 3A4 (Homo sapiens, UniProt P08684). Nature of the data set: Inhibition of CYP3A4 (unknown origin) using midazolam as substrate.
Cytochrome P450 3A4, sequence (P08684 whole entry): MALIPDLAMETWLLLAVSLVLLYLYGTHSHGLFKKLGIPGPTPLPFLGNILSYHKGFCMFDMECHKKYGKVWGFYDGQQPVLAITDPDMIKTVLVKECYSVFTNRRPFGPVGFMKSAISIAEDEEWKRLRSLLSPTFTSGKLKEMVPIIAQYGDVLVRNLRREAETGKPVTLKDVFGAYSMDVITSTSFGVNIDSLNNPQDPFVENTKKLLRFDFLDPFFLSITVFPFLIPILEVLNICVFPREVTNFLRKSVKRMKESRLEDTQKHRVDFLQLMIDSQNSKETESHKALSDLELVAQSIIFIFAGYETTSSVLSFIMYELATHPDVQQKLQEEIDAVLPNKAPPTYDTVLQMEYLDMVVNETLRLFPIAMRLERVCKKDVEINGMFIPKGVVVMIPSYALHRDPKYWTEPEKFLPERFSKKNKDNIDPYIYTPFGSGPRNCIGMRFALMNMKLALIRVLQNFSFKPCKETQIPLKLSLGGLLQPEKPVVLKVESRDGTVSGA
The nature of data set [9]: in vivo. The following applies: Wistar, rat, po, 3 mg/kg.
For another data set, the target named is Translocator protein (Homo sapiens, UniProt P30536). Nature of the data set: Inhibition of TSPO (unknown origin).
Translocator protein, sequence (P30536 whole entry): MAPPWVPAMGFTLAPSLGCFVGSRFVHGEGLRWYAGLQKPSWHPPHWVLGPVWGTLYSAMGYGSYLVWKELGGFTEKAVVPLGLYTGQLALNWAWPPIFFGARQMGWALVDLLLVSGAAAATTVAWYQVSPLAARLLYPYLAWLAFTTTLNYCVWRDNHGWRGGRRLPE
Data set [10] concerns the target T4, Adenosine receptor A3 (Mus musculus) (UniProt Q61618).
T4 sequence (whole entry): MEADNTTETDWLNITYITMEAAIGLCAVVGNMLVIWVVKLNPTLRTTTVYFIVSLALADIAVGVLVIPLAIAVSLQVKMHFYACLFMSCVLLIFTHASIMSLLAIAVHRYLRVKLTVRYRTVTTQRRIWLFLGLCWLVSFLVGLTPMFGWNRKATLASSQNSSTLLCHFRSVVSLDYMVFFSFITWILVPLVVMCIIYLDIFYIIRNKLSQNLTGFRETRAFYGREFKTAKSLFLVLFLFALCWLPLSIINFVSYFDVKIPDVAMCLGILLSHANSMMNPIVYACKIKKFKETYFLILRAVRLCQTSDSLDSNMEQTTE
Put plainly: Partial agonist activity at recombinant mouse A3AR expressed in HEK293 cell membranes assessed as stimulation of [35S]GTPgammaS binding measured after 2 hrs in presence of A2BAR blocker PSB-603 by liquid scintillation counting analysis relative to adenosine-5'-Nethyluronamide. Format: functional. (In general: Binding of GTPγS marks nucleotide exchange on a G protein.)

A short description of data set [11]: in vivo. Particulars: Wistar, rat, po, 10 mg/kg.
For the next data set, the target named is Cytochrome P450 2C19 (Homo sapiens, UniProt P33261). Put plainly: Inhibition of CYP2C19 (unknown origin).
Cytochrome P450 2C19, sequence (P33261 whole entry): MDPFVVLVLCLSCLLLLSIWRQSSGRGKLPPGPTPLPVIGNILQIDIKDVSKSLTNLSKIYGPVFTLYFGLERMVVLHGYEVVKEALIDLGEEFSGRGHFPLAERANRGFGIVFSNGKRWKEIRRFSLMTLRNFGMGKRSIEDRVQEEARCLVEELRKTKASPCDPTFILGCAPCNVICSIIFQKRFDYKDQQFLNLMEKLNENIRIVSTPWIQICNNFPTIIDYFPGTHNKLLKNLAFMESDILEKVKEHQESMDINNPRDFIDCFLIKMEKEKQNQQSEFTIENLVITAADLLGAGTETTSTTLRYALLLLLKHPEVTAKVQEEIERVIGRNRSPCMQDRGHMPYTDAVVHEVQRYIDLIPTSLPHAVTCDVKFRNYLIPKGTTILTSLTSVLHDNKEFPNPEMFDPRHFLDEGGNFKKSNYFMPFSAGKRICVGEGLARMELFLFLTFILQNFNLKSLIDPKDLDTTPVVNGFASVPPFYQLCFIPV
The target in data set [12] is T5, Adenosine receptor A2a (Homo sapiens, UniProt P29274). Nature of the data set: Displacement of [3H]CGS21680 from recombinant human A2AAR expressed in HEK293 cell membranes at 10 uM measured after 60 mins by liquid scintillation counting method relative to control.
T5 sequence (P29274 whole entry): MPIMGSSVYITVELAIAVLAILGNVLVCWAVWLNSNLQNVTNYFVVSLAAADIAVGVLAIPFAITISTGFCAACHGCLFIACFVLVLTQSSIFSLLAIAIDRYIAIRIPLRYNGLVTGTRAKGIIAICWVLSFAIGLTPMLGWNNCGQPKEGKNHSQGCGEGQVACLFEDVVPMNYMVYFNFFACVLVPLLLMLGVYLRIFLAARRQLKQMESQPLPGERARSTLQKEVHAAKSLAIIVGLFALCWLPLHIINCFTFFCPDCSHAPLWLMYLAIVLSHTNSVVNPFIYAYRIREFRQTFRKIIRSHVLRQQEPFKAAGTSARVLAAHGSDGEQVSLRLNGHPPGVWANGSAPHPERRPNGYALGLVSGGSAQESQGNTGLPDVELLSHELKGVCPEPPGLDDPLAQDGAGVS
The target in another data set is Cytochrome P450 2D6 (Homo sapiens, UniProt P10635). Nature of the data set: Inhibition of CYP2D6 (unknown origin) using dextromethorphan as substrate.
Cytochrome P450 2D6, sequence (P10635 whole entry): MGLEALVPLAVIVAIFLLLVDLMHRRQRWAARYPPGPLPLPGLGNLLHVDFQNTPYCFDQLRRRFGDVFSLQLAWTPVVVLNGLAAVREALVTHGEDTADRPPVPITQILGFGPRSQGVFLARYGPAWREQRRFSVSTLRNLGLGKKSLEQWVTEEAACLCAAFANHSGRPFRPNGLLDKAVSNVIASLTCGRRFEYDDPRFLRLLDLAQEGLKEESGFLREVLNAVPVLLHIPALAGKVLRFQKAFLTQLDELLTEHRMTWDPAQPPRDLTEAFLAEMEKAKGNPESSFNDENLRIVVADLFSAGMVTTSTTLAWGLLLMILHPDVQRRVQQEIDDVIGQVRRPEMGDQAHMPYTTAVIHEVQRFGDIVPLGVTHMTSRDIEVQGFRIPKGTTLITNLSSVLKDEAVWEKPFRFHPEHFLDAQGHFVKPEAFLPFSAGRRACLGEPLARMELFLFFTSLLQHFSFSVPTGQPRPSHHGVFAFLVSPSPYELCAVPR
The target of data set [13] is T6, Adenosine receptor A1 (Homo sapiens) (UniProt P30542).
T6 sequence (whole entry): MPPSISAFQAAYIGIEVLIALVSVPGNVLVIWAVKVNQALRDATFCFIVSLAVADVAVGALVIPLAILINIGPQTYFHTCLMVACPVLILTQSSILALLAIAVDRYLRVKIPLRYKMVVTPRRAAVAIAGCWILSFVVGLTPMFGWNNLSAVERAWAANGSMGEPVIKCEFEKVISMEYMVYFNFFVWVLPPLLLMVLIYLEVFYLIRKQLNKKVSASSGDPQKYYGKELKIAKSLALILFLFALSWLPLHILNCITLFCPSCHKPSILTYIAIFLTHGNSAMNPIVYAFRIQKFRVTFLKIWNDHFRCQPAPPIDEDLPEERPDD
Nature of the data set: Displacement of [3H]R-PIA from recombinant human A1AR expressed in HEK293 cell membranes at 10 uM measured after 60 mins by liquid scintillation counting method relative to control.

In data set [14] the test system is Mus musculus. Put plainly: Induction of hypothermia in A3AR knock out C57BL/6J mouse at 10 mg/kg, ip measured up to 2 hrs by telemetric method. The class given is functional, organism-based. The method, boiled down:
as §1

Another data set deals with Cytochrome P450 2C9 (Homo sapiens, UniProt P11712). Nature of the data set: Inhibition of CYP2C9 (unknown origin) using tolbutamide as substrate.
Cytochrome P450 2C9, sequence (P11712 whole entry): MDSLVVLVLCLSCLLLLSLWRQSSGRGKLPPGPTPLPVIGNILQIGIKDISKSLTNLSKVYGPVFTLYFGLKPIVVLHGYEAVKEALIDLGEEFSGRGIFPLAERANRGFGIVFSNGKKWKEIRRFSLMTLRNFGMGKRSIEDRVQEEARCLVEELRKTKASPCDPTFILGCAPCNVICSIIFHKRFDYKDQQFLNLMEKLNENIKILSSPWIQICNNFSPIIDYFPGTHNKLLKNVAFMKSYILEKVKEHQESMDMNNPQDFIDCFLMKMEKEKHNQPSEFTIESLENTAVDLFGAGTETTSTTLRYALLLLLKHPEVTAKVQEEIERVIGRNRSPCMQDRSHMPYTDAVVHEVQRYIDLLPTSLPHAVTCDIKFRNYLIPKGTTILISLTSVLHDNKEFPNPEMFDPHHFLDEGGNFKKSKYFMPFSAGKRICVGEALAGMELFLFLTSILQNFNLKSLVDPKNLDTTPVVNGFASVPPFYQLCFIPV
Data set [15] in a line: Half life in Wistar rat at 3 mg/kg, po. Format: ADME, organism-based. The following applies: in vivo.
Data set [16] deals with T1, Adenosine receptor A3 (Homo sapiens). Nature of the data set: Partial agonist activity at recombinant human A3AR expressed in HEK293 cells assessed as inhibition of forskolin-stimulated cAMP accumulation by measuring residual cAMP level measured after 30 mins in presence of A2BAR blocker PSB-603 by Glo-sensor assay relative to control. The class given is functional, cell-based.

In data set [17] the target is T7, Adenosine receptor A3 (Mus musculus, UniProt Q61618).
T7 sequence (Q61618 whole entry): T4 sequence (whole entry)
Nature of the data set: biochemical.

Data set [18] concerns the target T8, Adenosine receptor A3 (Homo sapiens, UniProt P0DMS8).
T8 sequence (P0DMS8 whole entry): T1 sequence (whole entry)
Nature of the data set: biochemical.

Data set [19] concerns the target T9, Adenosine receptor A1 (Homo sapiens, UniProt P30542).
T9 sequence (P30542 whole entry): T6 sequence (whole entry)
Nature of the data set: Displacement of [3H]R-PIA from recombinant human A1AR expressed in HEK293 cell membranes measured after 60 mins by liquid scintillation counting method.

The target in data set [20] is T5, Adenosine receptor A2a. Nature of the data set: Displacement of [3H]CGS21680 from recombinant human A2AAR expressed in HEK293 cell membranes measured after 60 mins by liquid scintillation counting method.

The source made the active and inactive calls. The rule behind the calls is not given here.

On to `COc1cc(CCNc2nc(C#Cc3ccccc3)nc3c2ncn3[C@H]2[C@H](O)[C@H](O)[C@@H]3C[C@@H]32)ccc1O`, for which the outcome in the data set with Mus musculus [1] and in the data set with Mus musculus [6] was Active. The figures for the half-life in [2] and in [15] were 29.4 min and 27.4 min, respectively. Further, the Ki (as a rule, a dissociation constant, usually derived from enzyme kinetics or from competition with a known ligand) came to 1.98 µM in data set [3], 3.57 µM in data set [4], 0.59 µM at Adenosine receptor A1 [7] and 2.22 µM at Translocator protein. Also, the values for the Emax in data set [5], in data set [10] and in [16] were 31%, 16% and 75.5%, respectively. The IC50 – broadly, the point on the concentration scale where inhibition reaches its midpoint – is 2.89 µM on Cytochrome P450 1A2; 2.23 µM at Cytochrome P450 3A4; above 30 µM at Cytochrome P450 2C19; above 30 µM against Cytochrome P450 2D6; 14.4 µM against Cytochrome P450 2C9. The inhibition (as a rule, the change of the read-out against control, counted positive when it falls) in the data set with Mus musculus [8] was “inactive”. Further, the bioavailability (commonly the share of a dose that reaches the circulation, judged against a reference dose that is usually intravenous) in the data set “in vivo [9]” was found to be 1.5%; in “in vivo [11]”, 3.5%. The inhibition at Adenosine receptor A2a [12] was 39%; in [13], 33%. Moreover, in the data set on Mus musculus [14], the outcome was inactive.
For `COc1cc(CCNc2nc(C#Cc3ccccc3F)nc3c2ncn3[C@H]2[C@H](O)[C@H](O)[C@@H]3C[C@@H]32)ccc1O`, the Ki on Adenosine receptor A1 [7] was determined as 0.62 µM; on Adenosine receptor A3 [17], 0.0215 µM; at Adenosine receptor A3 [18], 0.00542 µM; at Adenosine receptor A1 [19] it was 0.186 µM; on Adenosine receptor A2a [20], 5.85 µM.

These data come from ChEMBL document CHEMBL4402597, “Truncated (N)-Methanocarba Nucleosides as Partial Agonists at Mouse and Human A3 Adenosine Receptors: Affinity Enhancement by N6-(2-Phenylethyl) Substitution” (J Med Chem, 2020).
